Test results: ChEMBL document CHEMBL1123282, “Antiinflammatory activity of substituted 6-hydroxypyrimido[2,1-f]purine-2,4,8(1H,3H,9H)-triones. Atypical nonsteroidal antiinflammatory agents” (J Med Chem, 1986)
One block for each compound: values may come before it.

Assays:
[1] = tested on: Rattus norvegicus; test: Compound was tested for gastric ulcerogenic effect in rats, activity expressed as lesion length at a dose of 10 mg/kg
[2] = tested on: Rattus norvegicus; test: Compound was tested for intestinal ulcerogenic effect in rats at a dose of 300 mg/kg; type: functional
Method in brief: (§1)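 Normal fed rats were gavaged once daily for three consecutive days at 10–300 mg/kg and killed 24 h after the last dose. Intestines were examined for ulcers, recording incidence per group of 8 and a lesion score (±SE).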

[3] = tested on: Rattus norvegicus; test: Compound was tested for intestinal ulcerogenic effect in rats, activity expressed as ulcer incidence at a dose of 300 mg/kg; type: functional
Method in brief: as §1

[4] = tested on: Rattus norvegicus; test: Compound was tested for intestinal ulcerogenic effect in rats, activity expressed as ulcer incidence at a dose of 10 mg/kg; type: functional
Method in brief: as §1

[5] = tested on: Rattus norvegicus; test: Compound was tested for intestinal ulcerogenic effect in rats, activity expressed as lesion score at a dose of 30 mg/kg; type: functional
Method in brief: as §1

[6] = tested on: Rattus norvegicus; test: Compound was tested for intestinal ulcerogenic effect in rats, activity expressed as lesion score at a dose of 10 mg/kg; type: functional
Method in brief: as §1

[7] = tested on: Rattus norvegicus; test: Compound was tested for intestinal ulcerogenic effect in rats, activity expressed as ulcer incidence at a dose of 100 mg/kg; type: functional
Method in brief: as §1

[8] = tested on: Rattus norvegicus; test: Compound was tested in vivo against chronic adjuvant arthritic rat by prophylactic inhibition 1 degree paw. Relative potency with respect to (8-Benzyl-5-hydroxy-1,3-dimethyl-6-propyl-1H,8H-1,3,4b,8,9-pentaaza-fluorene-2,4,7-trione); type: functional
[9] = tested on: Rattus norvegicus; test: Compound was tested for gastric ulcerogenic effect in rats, activity expressed as lesion length at a dose of 30 mg/kg
[10] = tested on: Rattus norvegicus; test: Compound was tested for intestinal ulcerogenic effect in rats at a dose of 10 mg/kg; type: functional
Method in brief: as §1

[11] = tested on: Rattus norvegicus; test: Compound was tested for intestinal ulcerogenic effect in rats at a dose of 100 mg/kg; type: functional
Method in brief: as §1

[12] = tested on: Rattus norvegicus; test: Compound was tested for intestinal ulcerogenic effect in rats, activity expressed as lesion score at a dose of 100 mg/kg; type: functional
Method in brief: as §1

[13] = species: Rattus norvegicus; test: Delayed Type hypersensitivity (DTH) is measured by increase in ear thickness 24 hours after antigen injection into pinna 10e-3; type: functional
[14] = tested on: Rattus norvegicus; test: Compound was tested for gastric ulcerogenic effect in rats, activity expressed as lesion length at a dose of 100 mg/kg
[15] = Plasma level data at a dose of 20 mg/kg, iv after 1 hr; type: ADME, organism-based; design: dose 20 mg/kg, route intravenous; settings: read-out: Plasma level
Method in brief: (§2)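 Male Lewis rats get a single iv or oral dose of the sodium salt, suspended in 0.4% (w/v) methyl cellulose. Plasma drug levels are measured by HPLC at the timed points and given as mean ± SD, n = 3.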

[16] = Plasma level data at a dose of 20 mg/kg, iv after 2 hr; type: ADME, organism-based; design: dose 20 mg/kg, route intravenous; settings: read-out: Plasma level
Method in brief: as §2

[17] = Plasma level data at a dose of 20mg/kg, po after 0.5 hr; type: ADME, organism-based; settings: read-out: Plasma level
Method in brief: as §2

[18] = Plasma level data at a dose of 20 mg/kg, iv after 6 hr; type: ADME, organism-based; design: dose 20 mg/kg, route intravenous; settings: read-out: Plasma level
Method in brief: as §2

[19] = tested on: Rattus norvegicus; test: Compound was tested in vivo for antiinflammatory activity against chronic adjuvant arthritic rat by therapeutic inhibition 2 degree paw after peroral administration of 1 mg/kg of dose; type: functional; settings: route oral
[20] = species: Rattus norvegicus; test: Delayed Type hypersensitivity (DTH) is measured by increase in ear thickness 24 hours after antigen injection into pinna; type: functional
[21] = tested on: Rattus norvegicus; test: Compound was tested in vivo for antiinflammatory activity against chronic adjuvant arthritic rat by therapeutic inhibition 1 degree paw after peroral administration of 3 mg/kg of dose; type: functional; settings: route oral
[22] = Plasma level data at a dose of 20mg/kg, po after 2 hr; type: ADME, organism-based; settings: read-out: Plasma level
Method in brief: as §2

[23] = Plasma level data at a dose of 20 mg/kg, iv after 12 hr; type: ADME, organism-based; design: dose 20 mg/kg, route intravenous; settings: read-out: Plasma level
Method in brief: as §2

[24] = Plasma level data at a dose of 20 mg/kg, iv after 0.5 hr; type: ADME, organism-based; design: dose 20 mg/kg, route intravenous; settings: read-out: Plasma level
Method in brief: as §2

[25] = Plasma level data at a dose of 20mg/kg, po after 6 hr; type: ADME, organism-based; settings: read-out: Plasma level
Method in brief: as §2

[26] = Plasma level data at a dose of 20 mg/kg, po after 12 hr; type: ADME, organism-based; design: dose 20 mg/kg, route oral; settings: read-out: Plasma level
Method in brief: as §2

[27] = tested on: Rattus norvegicus; test: Compound was tested in vivo for antiinflammatory activity against chronic adjuvant arthritic rat by therapeutic inhibition 1 degree paw after peroral administration of 1 mg/kg of dose; type: functional; settings: route oral
[28] = Plasma level data at a dose of 20 mg/kg, po after 4 hr; type: ADME, organism-based; design: dose 20 mg/kg, route oral; settings: read-out: Plasma level
Method in brief: as §2

[29] = Plasma level data at a dose of 36 mg/kg, po after 6 hr; type: ADME, organism-based; design: dose 36 mg/kg, route oral; settings: read-out: Plasma level
Method in brief: (§3)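 Male Lewis rats given a single po dose of the sodium salt suspended in 0.4% (w/v) methyl cellulose. Plasma drug levels measured by HPLC at set times up to 12 h; values are mean ± SD, n = 3.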

[30] = tested on: Rattus norvegicus; test: Compound was tested for intestinal Ulcerogenic effect in rats, activity expressed as ulcer incidence at a dose of 300 mg/kg; type: functional
Method in brief: as §1

[31] = tested on: Rattus norvegicus; test: C(compound) was tested for intestinal Ulcerogenic effect in rats at a dose of 30 mg/kg; type: functional
Method in brief: as §1

[32] = tested on: Rattus norvegicus; test: Compound was tested for intestinal Ulcerogenic effect in rats, activity expressed as lesion score at a dose of 300 mg/kg; type: functional
Method in brief: as §1

[33] = Plasma level data at a dose of 36 mg/kg, po after 12 hr; type: ADME, organism-based; design: dose 36 mg/kg, route oral; settings: read-out: Plasma level
Method in brief: as §3

[34] = Plasma level data at a dose of 36 mg/kg, iv after 6 hr; type: ADME, organism-based; design: dose 36 mg/kg, route intravenous; settings: read-out: Plasma level
Method in brief: as §2

[35] = tested on: Rattus norvegicus; test: Compound was tested in vivo against chronic adjuvant arthritic rat by therapeutic inhibition 2 degree paw. Relative potency with respect to (8-Benzyl-5-hydroxy-1,3-dimethyl-6-propyl-1H,8H-1,3,4b,8,9-pentaaza-fluorene-2,4,7-trione); type: functional
[36] = species: Rattus norvegicus; test: Delayed Type hypersensitivity (DTH) is measured by increase in ear thickness 24 hours after antigen injection into pinna (10E-3); type: functional
[37] = Plasma level data at a dose of 36 mg/kg, iv after 0.25 hr; type: ADME, organism-based; design: dose 36 mg/kg, route intravenous; settings: read-out: Plasma level
Method in brief: as §2

[38] = Plasma level data at a dose of 36 mg/kg, po after 0.5 hr; type: ADME, organism-based; design: dose 36 mg/kg, route oral; settings: read-out: Plasma level
Method in brief: as §2

[39] = tested on: Rattus norvegicus; test: Compound was tested for intestinal Ulcerogenic effect in rats at a dose of 300 mg/kg; type: functional
Method in brief: as §1

[40] = Plasma level data at a dose of 36 mg/kg, iv after 0.5 hr; type: ADME, organism-based; design: dose 36 mg/kg, route intravenous; settings: read-out: Plasma level
Method in brief: as §2

[41] = tested on: Rattus norvegicus; test: Compound was tested in vivo for antiinflammatory activity against chronic adjuvant arthritic rat by therapeutic percentage inhibition 1 degree paw after peroral administration of 30 mg/kg of dose; type: functional
[42] = Plasma level data at a dose of 36 mg/kg, iv after 1 hr; type: ADME, organism-based; design: dose 36 mg/kg, route intravenous; settings: read-out: Plasma level
Method in brief: as §2

[43] = Plasma level data at a dose of 36 mg/kg, po after 2 hr; type: ADME, organism-based; design: dose 36 mg/kg, route oral; settings: read-out: Plasma level
Method in brief: as §3

[44] = Plasma level data at a dose of 36 mg/kg, iv after 12 hr; type: ADME, organism-based; design: dose 36 mg/kg, route intravenous; settings: read-out: Plasma level
Method in brief: as §2

[45] = tested on: Rattus norvegicus; test: Compound was tested in vivo for antiinflammatory activity against chronic adjuvant arthritic rat by therapeutic percentage inhibition 1 degree paw after peroral administration of 3.3 mg/kg of dose; type: functional; settings: route oral

Structure (SMILES): CC(C)=CCc1c(O)n(Cc2ccc(F)cc2)c2nc3c(c(=O)n(C)c(=O)n3C)n2c1=O
Length [1]: 0 mm rat-1
Ulcer incidence [2]: 2 number/group
Ulcer incidence [3]: 2 number/group
Ulcer incidence [4]: 0 number/group
Lesion length [5]: 0 mm rat-1
Lesion length [6]: 0 mm rat-1
Ulcer incidence [7]: 0 number/group
Relative potency [8]: 1.1
Length [9]: 0.1 mm rat-1
Ulcer incidence [10]: 0 number/group
Ulcer incidence [11]: 0 number/group
Lesion length [12]: 0 mm rat-1
DTH [13]: 47.3 10e-3mm
Length [14]: 0.1 mm rat-1

concentration at 1 h [15]: 74.7 µg/mL
concentration at 2 h [16]: 53.8 µg/mL
concentration at 0.5 h [17]: 10800 ng/mL
concentration at 6 h [18]: 35100 ng/mL
concentration at 2 h [22]: 21900 ng/mL
concentration at 12 h [23]: 10600 ng/mL
concentration at 0.5 h [24]: 78.6 µg/mL
concentration at 6 h [25]: 37000 ng/mL
concentration at 12 h [26]: 26700 ng/mL
concentration at 4 h [28]: 39000 ng/mL
Structure (SMILES): CC(C)=CCc1c(O)n(Cc2ccccc2)c2nc3c(c(=O)n(C)c(=O)n3C)n2c1=O
inhibition in vivo at 1 mg/kg [19]: 37%
DTH [20]: 0.0582 mm
inhibition in vivo at 3 mg/kg [21]: 22%
inhibition in vivo at 1 mg/kg [27]: 0%

concentration at 6 h [29]: 21000 ng/mL
concentration at 12 h [33]: 35900 ng/mL
concentration at 6 h [34]: 78.3 µg/mL
concentration at 0.25 h [37]: 140 µg/mL
concentration at 0.5 h [38]: 45100 ng/mL
concentration at 0.5 h [40]: 107 µg/mL
concentration at 1 h [42]: 107 µg/mL
concentration at 2 h [43]: 66.1 µg/mL
concentration at 12 h [44]: 88.3 µg/mL
Structure (SMILES): CCCc1c(O)n(Cc2ccc(F)cc2)c2nc3c(c(=O)n(C)c(=O)n3C)n2c1=O
Ulcer incidence [30]: 0 number/group
Ulcer incidence [31]: 0 number/group
Lesion score [32]: 0 mm rat-1
Relative potency [35]: 0.9
DTH [36]: 34.1 10e-3mm
Ulcer incidence [39]: 0 number/group
inhibition in vivo at 30 mg/kg ([41]; Rattus norvegicus, po): 47%
Inhibition ([41]; route oral, 30 mg/kg): 47%
inhibition in vivo at 3.3 mg/kg [45]: 7%
